Results taken from ChEMBL document CHEMBL2380254, “Optimization of tocotrienols as antiproliferative and antimigratory leads” (Eur J Med Chem, 2013).
pIC50: −log10 of the molar value.

What was measured:
IGROV-1 = experiment: Growth inhibition of human IGROV1 cells assessed as cell growth at 10 uM after 48 hrs by sulforhodamine B assay; format: functional; details: IGROV-1, 48 h, read-out: Activity
Method in brief: (§1)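 NCI-60 single-dose screen at 10 µM: cells in RPMI 1640 with 5% FBS, preincubated 24 h, then exposed 48 h at 37 °C. TCA fixation (16% final for suspension cells), SRB staining, absorbance 515 nm. Percent growth relative to time-zero and untreated control plates; negative values indicate cell kill.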

NCI-H226 = experiment: Growth inhibition of human NCI-H226 cells after 48 hrs by sulforhodamine B assay; format: functional; details: NCI-H226, 48 h
Method in brief: (§2)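 NCI-60 panel cells grown in RPMI 1640 with 5% FBS and 2 mM L-glutamine, seeded at 5000–40,000 cells/well and preincubated 24 h. Five 10-fold dilutions (0.001–100 µM) from DMSO stocks were added for 48 h at 37 °C. Adherent cells were fixed with cold TCA (10% final) for 60 min at 4 °C, stained with 0.4% SRB, and read at 515 nm. GI50 was set where 100×(T−T0)/(C−T0)=50.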

T47D = experiment: Growth inhibition of human T47D cells assessed as cell growth at 10 uM after 48 hrs by sulforhodamine B assay; format: functional; details: read-out: Activity
Method in brief: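 Single-dose NCI-60 test at 10 µM. Cells were grown in RPMI 1640 with 5% FBS and 2 mM L-glutamine, preincubated 24 h, with T0 plates TCA-fixed. Exposure was 48 h at 37 °C, 5% CO2. Cells were fixed with cold TCA (final 10%, 4 °C, 60 min), stained with SRB and read at 515 nm. Percent growth was taken relative to T0 and untreated control; negative values denote cell kill.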

[1] = Growth inhibition of human NCI-ADR-RES cells after 48 hrs by sulforhodamine B assay; format: functional; method in brief: as §2
DU-145 = experiment: Growth inhibition of human DU145 cells assessed as cell growth at 10 uM after 48 hrs by sulforhodamine B assay; format: functional; details: DU-145, 48 h, read-out: Activity; method in brief: as §1
NCI-H322M = experiment: Growth inhibition of human NCI-H322M cells assessed as cell growth at 10 uM after 48 hrs by sulforhodamine B assay; format: functional; details: read-out: Activity
Method in brief: (§3)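 Single-dose NCI-60 screen: adherent cells in RPMI 1640 with 5% FBS were exposed to 10 µM for 48 h at 37 °C after a 24 h preincubation. They were fixed in situ with cold TCA (10% final), stained with 0.4% SRB in 1% acetic acid, solubilized in 10 mM Tris base, and read at 515 nm. Percent growth was taken relative to time-zero and control plates.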

MOLT-4 = experiment: Growth inhibition of human MOLT4 cells after 48 hrs by sulforhodamine B assay; format: functional; details: MOLT-4, 48 h
Method in brief: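 NCI-60 suspension lines in RPMI 1640 with 5% FBS and 2 mM L-glutamine, preincubated 24 h. A five-concentration 10-fold series (0.001–100 µM) was given for 48 h at 37 °C. Settled cells were fixed with 80% TCA (16% final), stained with SRB, and read at 515 nm. GI50 was taken where 100×(T−T0)/(C−T0)=50, with T0 plates fixed at drug addition.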

NCI-H460 = experiment: Growth inhibition of human NCI-H460 cells after 48 hrs by sulforhodamine B assay; format: functional; details: NCI-H460, 48 h; method in brief: as §2
SK-MEL-28 = experiment: Growth inhibition of human SK-MEL-28 cells assessed as cell growth at 10 uM after 48 hrs by sulforhodamine B assay; format: functional; details: SK-MEL-28, 48 h, read-out: Activity; method in brief: as §3
MCF7 = experiment: Growth inhibition of human MCF7 cells assessed as cell growth at 10 uM after 48 hrs by sulforhodamine B assay; format: functional; details: MCF7, 48 h, read-out: Activity; method in brief: as §3
MDA-MB-435 = experiment: Growth inhibition of human MDA-MB-435 cells after 48 hrs by sulforhodamine B assay; format: functional; details: MDA-MB-435, 48 h; method in brief: as §2
OVCAR-8 = experiment: Growth inhibition of human OVCAR8 cells after 48 hrs by sulforhodamine B assay; format: functional; details: OVCAR-8, 48 h; method in brief: as §2
ACHN = experiment: Growth inhibition of human ACHN cells assessed as cell growth at 10 uM after 48 hrs by sulforhodamine B assay; format: functional; details: read-out: Activity; method in brief: as §1
UO-31 = experiment: Growth inhibition of human UO31 cells after 48 hrs by sulforhodamine B assay; format: functional; details: UO-31, 48 h
Method in brief: (§4)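 NCI-60 five-dose screen. Cells were grown in RPMI 1640 with 5% FBS and 2 mM L-glutamine, plated at 5000–40,000 cells/well and incubated 24 h before dosing, with T0 plates TCA-fixed. DMSO stocks were diluted to doses of […] and exposed 48 h at 37 °C, 5% CO2. Cells were fixed with cold TCA (final 10%, 60 min, 4 °C), stained with 0.4% SRB in 1% acetic acid for 10 min, solubilized in 10 mM trizma base and read at 515 nm. GI50 is where 100×(T−T0)/(C−T0)=50.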

BT-549 = experiment: Growth inhibition of human BT549 cells after 48 hrs by sulforhodamine B assay; format: functional; details: BT-549, 48 h
Method in brief: (§5)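 NCI-60 screen: cells in RPMI 1640 with 5% FBS and 2 mM glutamine, 5000–40,000 cells/well, preincubated 24 h. Five concentrations (10-fold dilutions; 100 to 0.001 µM) applied for 48 h at 37 °C. TCA fixation, SRB stain, absorbance at 515 nm. Time-zero plates included; GI50 where 100×(T−T0)/(C−T0)=50.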

SN12C = experiment: Growth inhibition of human SN12C cells after 48 hrs by sulforhodamine B assay; format: functional; method in brief: as §4
[2] = Antiproliferative activity against mouse +SA cells by MTT assay; format: functional, cell-based; details: +SA cell
Method in brief: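 Mouse +SA mammary epithelial cells in serum-free DMEM/F12 with BSA, transferrin, insulin and EGF. Compounds from DMSO stock conjugated to BSA (overnight, 37 °C); 0–40 µM, final DMSO <0.1%. MTT 0.42 mg/mL for 4 h at 37 °C, isopropanol solubilization, OD 570 nm. Cell number from a standard curve; IC50 by non-linear regression.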

[3] = Growth inhibition of human Hs 578T cells after 48 hrs by sulforhodamine B assay; format: functional; method in brief: as §5
SK-OV-3 = experiment: Growth inhibition of human SKOV3 cells after 48 hrs by sulforhodamine B assay; format: functional; details: SK-OV-3, 48 h; method in brief: as §4
U-251 = experiment: Growth inhibition of human U251 cells after 48 hrs by sulforhodamine B assay; format: functional; details: U-251, 48 h; method in brief: as §4
PC-3 = experiment: Growth inhibition of human PC3 cells after 48 hrs by sulforhodamine B assay; format: functional; details: PC-3, 48 h; method in brief: as §2
OVCAR-5 = experiment: Growth inhibition of human OVCAR5 cells assessed as cell growth at 10 uM after 48 hrs by sulforhodamine B assay; format: functional; details: OVCAR-5, 48 h, read-out: Activity; method in brief: as §3
OVCAR-3 = experiment: Growth inhibition of human OVCAR3 cells assessed as cell growth at 10 uM after 48 hrs by sulforhodamine B assay; format: functional; details: OVCAR-3, 48 h, read-out: Activity; method in brief: as §3
[4] = Growth inhibition of human EKVX cells assessed as cell growth at 10 uM after 48 hrs by sulforhodamine B assay; format: functional; details: read-out: Activity; method in brief: as §1

SMILES	growth at 10 µM (IGROV-1) [%]	growth at 10 µM (T47D) [%]	growth at 10 µM (DU-145) [%]	growth at 10 µM (NCI-H322M) [%]	growth at 10 µM (SK-MEL-28) [%]	growth at 10 µM (MCF7) [%]	growth at 10 µM (ACHN) [%]	pIC50 [2]	growth at 10 µM (OVCAR-5) [%]	growth at 10 µM (OVCAR-3) [%]	growth at 10 µM [4] [%]	other results
CC(C)=CCC/C(C)=C/CC/C(C)=C/CC[C@]1(C)CCc2c3c(c(C)c(C)c2O1)OCN(CCCCCCCCO)C3	-53.1	56.1	73.1	65.3	82.9	4.37	79.6	5.85	72.8	31.7	–	GI50 (NCI-H226): 2.79 µM; GI50 [1]: 5.5 µM; GI50 (MOLT-4): 3.26 µM; GI50 (NCI-H460): 3.25 µM; GI50 (MDA-MB-435): 3.2 µM; GI50 (OVCAR-8): 2.67 µM; GI50 (UO-31): 2.37 µM; GI50 (BT-549): 3.39 µM; GI50 (SN12C): 2.55 µM; GI50 [3]: 2.61 µM; GI50 (SK-OV-3): 2.63 µM; GI50 (U-251): 2.61 µM; GI50 (PC-3): 2.37 µM
CC(C)=CCC/C(C)=C/CC/C(C)=C/CC[C@]1(C)CCc2c3c(c(C)c(C)c2O1)OCN(CCCCCCCCCCCCO)C3	102	95.8	109	90.7	110	100	105	< 5.30	114	109	105	–
CC(C)=CCC/C(C)=C/CC/C(C)=C/CC[C@]1(C)CCc2c(CNCCc3ccc(O)cc3)c(O)c(C)c(C)c2O1	78.5	99.1	111	100	93.4	36.9	98.7	5.64	113	97.1	99.8	–
CC(C)=CCC/C(C)=C/CC/C(C)=C/CC[C@]1(C)CCc2c3c(c(C)c(C)c2O1)OCN(CCc1ccc(O)cc1)C3	67.7	93.7	107	96	76.6	16.9	99.8	5.82	111	98.2	93.9	–
COc1ccc(CCNCc2c(O)c(C)c(C)c3c2CC[C@@](C)(CC/C=C(\C)CC/C=C(\C)CCC=C(C)C)O3)cc1OC	71.5	83.2	110	95.6	92.6	29.3	97.5	5.77	104	101	99.3	–
CC(C)=CCC/C(C)=C/CC/C(C)=C/CC[C@]1(C)CCc2c3c(cc(C)c2O1)OCN(CCCCCCCCCCCCO)C3	72.5	78.5	85.4	86	75.3	26.3	91.3	5.70	102	89.5	77.6	–
CC(C)=CCC/C(C)=C/CC/C(C)=C/CC[C@]1(C)CCc2c3c(cc(C)c2O1)OCN(CCCCO)C3	-15.1	-7.14	2.95	48.5	0.63	-81.2	-57.1	5.74	6.91	-20.8	85.4	GI50 (NCI-H226): 15.3 µM; GI50 [1]: 16.8 µM; GI50 (MOLT-4): 16.2 µM; GI50 (NCI-H460): 6.18 µM; GI50 (MDA-MB-435): 17 µM; GI50 (UO-31): 12.2 µM; GI50 (BT-549): 20.2 µM; GI50 (SN12C): 16.3 µM; GI50 [3]: 18.5 µM; GI50 (SK-OV-3): 16.4 µM; GI50 (U-251): 6.64 µM; GI50 (PC-3): 16.2 µM
CC(C)=CCC/C(C)=C/CC/C(C)=C/CC[C@]1(C)CCc2c3c(cc(C)c2O1)OCN(CCCCCCCCCCO)C3	80.1	86.1	100	104	99.9	59.2	99.1	5.44	105	94.3	87.1	–
CC(C)=CCC/C(C)=C/CC/C(C)=C/CC[C@]1(C)CCc2cc(O)c(C)c(C)c2O1 [GAMMA-TOCOTRIENOL]	96.3	82.5	99.7	95.2	97.3	84.1	100	–	114	110	110	–
CC(C)=CCC/C(C)=C/CC/C(C)=C/CC[C@]1(C)CCc2c3c(c(C)c(C)c2O1)OCN(CCCCCCCCCCO)C3	102	85.2	67	101	98.2	93.4	92.6	5.36	106	94.8	102	–
COc1ccc(CCN2COc3c(C)c(C)c4c(c3C2)CC[C@@](C)(CC/C=C(\C)CC/C=C(\C)CCC=C(C)C)O4)cc1OC	87.4	98	111	101	93.6	77.5	95.8	5.74	101	105	94.1	–
CC(C)=CCC/C(C)=C/CC/C(C)=C/CC[C@]1(C)CCc2c3c(c(C)c(C)c2O1)OCN(CCCCCCO)C3	-23.6	8.28	77	69.5	63.1	-69.5	68.6	5.68	39	–	–	GI50 (NCI-H226): 2.81 µM; GI50 [1]: 2.87 µM; GI50 (MOLT-4): 2.92 µM; GI50 (NCI-H460): 3.15 µM; GI50 (MDA-MB-435): 2.95 µM; GI50 (OVCAR-8): 3.06 µM; GI50 (UO-31): 2.27 µM; GI50 (BT-549): 4.18 µM; GI50 (SN12C): 2.5 µM; GI50 [3]: 3.04 µM; GI50 (SK-OV-3): 2.57 µM; GI50 (U-251): 2.73 µM; GI50 (PC-3): 2.52 µM
